Structures can show the parent of a compound that is named as a salt.

The species entered for one data set is Sus scrofa. The data set can be described thus: Vasorelaxant effect was evaluated on isolated porcine coronary arteries precontracted with PGF-2 alpha. The data set is classed as functional. An outline of the steps:
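Endothelium-intact porcine coronary artery strips were held in Krebs-Henseleit (37 °C, pH 7.4, 95% O2-5% CO2) at 1 g resting tension. Endothelium was verified by 10^-8 M bradykinin relaxation after 50 mM KCl contraction. Strips were contracted with 10^-5 M PGF2α, then given cumulative compound additions. Relaxation was expressed as % of the PGF2α contraction. EC50 came from log concentration curves, as the mean of two experiments.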

Data set [1] can be described thus: Inhibition of phosphodiesterase 1 (PDE1) from porcine adrenal tissue. The data set is classed as tissue-based, Sus scrofa. The conditions noted are these: in the assay text read “porcine aorta” for “porcine adrenal tissue”. An outline of the steps:
(§1)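 Two-step radioisotopic PDE activity assay (modified) with 1 µM [3H]cGMP as substrate. Enzymes were isolated from porcine tissues, and PDE5 was purified by DEAE-Toyopearl 650S chromatography. Inhibitors were diluted from DMSO into assay buffer over 10^-10 to 10^-6 M, with 1% (v/v) DMSO final. IC50 came from log concentration-inhibition curves (at least four points), as the mean of three experiments.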

The target of data set [2] is T1, Phosphodiesterase 4A (Sus scrofa, UniProt O77823).
T1 sequence (O77823 whole entry): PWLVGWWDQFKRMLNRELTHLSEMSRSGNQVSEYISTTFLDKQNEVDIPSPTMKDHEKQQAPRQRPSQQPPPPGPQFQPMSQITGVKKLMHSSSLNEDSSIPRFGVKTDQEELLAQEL
Kind of data set: Inhibition of phosphodiesterase 4 (PDE4) from porcine liver, range 10.4-16.3. An outline of the steps: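 PDE4 isolated from porcine liver; activity measured by a modified two-step radioisotopic assay. Compounds dissolved in DMSO and diluted in assay buffer to 10^-10 to 10^-6 M, with 1% (v/v) final DMSO. IC50 taken from logarithmic concentration-inhibition curves of at least four points, as the mean of three experiments.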

Data set [3] addresses T2, Phosphodiesterase 3A (Sus scrofa, UniProt Q9XSW7).
T2 sequence (Q9XSW7 whole entry): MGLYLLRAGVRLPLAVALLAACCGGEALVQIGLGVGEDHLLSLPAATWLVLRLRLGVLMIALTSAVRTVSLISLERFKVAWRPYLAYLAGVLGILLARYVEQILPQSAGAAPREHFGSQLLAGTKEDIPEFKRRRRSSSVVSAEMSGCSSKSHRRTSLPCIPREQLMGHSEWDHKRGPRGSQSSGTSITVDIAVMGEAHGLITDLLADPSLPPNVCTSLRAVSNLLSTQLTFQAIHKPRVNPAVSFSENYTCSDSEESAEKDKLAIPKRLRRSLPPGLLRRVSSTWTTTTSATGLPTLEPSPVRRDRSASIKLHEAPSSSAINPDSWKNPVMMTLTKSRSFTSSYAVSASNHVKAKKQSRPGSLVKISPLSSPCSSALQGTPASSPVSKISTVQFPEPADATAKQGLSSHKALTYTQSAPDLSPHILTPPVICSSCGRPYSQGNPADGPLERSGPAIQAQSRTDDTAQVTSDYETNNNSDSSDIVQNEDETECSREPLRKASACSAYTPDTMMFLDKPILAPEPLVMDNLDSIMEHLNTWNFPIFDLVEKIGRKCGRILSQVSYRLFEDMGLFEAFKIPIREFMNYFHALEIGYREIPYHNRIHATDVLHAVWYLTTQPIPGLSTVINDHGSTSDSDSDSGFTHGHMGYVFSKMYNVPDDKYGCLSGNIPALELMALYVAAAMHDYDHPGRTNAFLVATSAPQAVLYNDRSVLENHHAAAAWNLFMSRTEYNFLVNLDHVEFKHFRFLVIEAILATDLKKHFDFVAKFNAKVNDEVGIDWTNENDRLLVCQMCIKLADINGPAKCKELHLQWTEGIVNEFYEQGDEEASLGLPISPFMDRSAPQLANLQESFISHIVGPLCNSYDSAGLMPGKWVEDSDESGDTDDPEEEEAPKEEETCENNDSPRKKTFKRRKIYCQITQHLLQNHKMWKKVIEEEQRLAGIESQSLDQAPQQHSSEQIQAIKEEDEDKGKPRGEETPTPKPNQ
Kind of data set: Inhibition of phosphodiesterase 3 (PDE3) from porcine platelets. An outline of the steps: as §1

A short description of data set [4]: Inhibition of phosphodiesterase 1 (PDE1) from porcine adrenal tissue, range 26.5-36.7. Details: species or system Sus scrofa. The conditions noted are these: in the assay text read “porcine aorta” for “porcine adrenal tissue”. An outline of the steps: as §1
Data set [5] deals with T1, Phosphodiesterase 4A. The data set can be described thus: Inhibition of phosphodiesterase 4 (PDE4) from porcine liver. An outline of the steps:
as §1

Data set [6] has as its target T3, PDE II (Sus scrofa, UniProt F1SUV3). Kind of data set: Inhibition of phosphodiesterase 2 (PDE2) from porcine adrenal.
Data set [7] concerns the target T2, Phosphodiesterase 3A. The data set can be described thus: Inhibition of phosphodiesterase 3 (PDE3) from porcine platelets, range 31.8-60.7.
Data set [8] is described as follows: Inhibition of phosphodiesterase 1 (PDE1) from porcine adrenal tissue, range 51.1-108. Details: species or system Sus scrofa. Conditions: in the assay text read “porcine aorta” for “porcine adrenal tissue”. An outline of the steps: as §1
Data set [9] can be described thus: Pharmacokinetic parameter, Bioavailability (F) after 0.3 mg/kg po administration in rats. Conditions: rat, in vivo, read-out: BA. The data set is classed as ADME, organism-based. An outline of the steps: (§2)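 Rats received a 0.3 mg/kg dose intravenously or orally, with n = 4 per route. Plasma pharmacokinetic parameters were then derived.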
Data set [10] is described as follows: Pharmacokinetic parameter, Cmax (plasma conc.) after 0.3 mg/kg po administration in rats. The data set is classed as ADME, organism-based. Details: dose 0.3 mg/kg, route oral. The conditions noted are these: rat. The essentials:
as §2

Data set [11] can be described thus: Pharmacokinetic parameter, AUC (area under curve) after 0.3 mg/kg po administration in rats. The data set is classed as ADME, organism-based. Details: dose 0.3 mg/kg, route oral. The conditions noted are these: rat, in vivo. An outline of the steps:
as §2

Data set [12] is described as follows: Pharmacokinetic parameter, AUC (area under curve) after 0.3 mg/kg iv administration in rats. The data set is classed as ADME, organism-based. Details: dose 0.3 mg/kg, route intravenous. Conditions: rat, in vivo. An outline of the steps: as §2
Data set [13] is described as follows: Pharmacokinetic parameter, tmax after 0.3 mg/kg po administration in rats. Details: dose 0.3 mg/kg, route oral. The conditions noted are these: rat, in vivo. The data set is classed as ADME, organism-based. An outline of the steps:
as §2

Data set [14] has as its target T2, Phosphodiesterase 3A. The data set can be described thus: Inhibition of phosphodiesterase 3 (PDE3) from porcine platelets, range 11.4-26.9. The essentials:
as §1

Data set [15] can be described thus: Inhibition of phosphodiesterase 1 (PDE1) from porcine adrenal tissue, range 20.0-34.4. Details: species or system Sus scrofa. The conditions noted are these: in the assay text read “porcine aorta” for “porcine adrenal tissue”. The essentials:
as §1

Data set [16] deals with T3, PDE II. Kind of data set: Inhibition of phosphodiesterase 2 (PDE2) from porcine platelets, range 0.841-1.15. Conditions: in the assay text read “porcine adrenal” for “porcine platelets”. The essentials:
as §1

Data set [17] has as its target T1, Phosphodiesterase 4A. Kind of data set: Inhibition of phosphodiesterase 4 (PDE4) from porcine liver, range 1.01-1.36. The essentials: as §1
A short description of data set [18]: Pharmacokinetic parameter, t1/2 after 0.3 mg/kg iv administration in rats. The data set is classed as ADME, organism-based. Details: dose 0.3 mg/kg, route intravenous. Conditions: rat, in vivo. An outline of the steps: as §2

As usually defined, the EC50 is the concentration at which the effect is half-maximal. A higher EC50 goes with a less potent agent. In the data set listed under Sus scrofa, `COc1ccc(CNc2nnc(N3CCC(C(=O)O)CC3)c3ccc(C#N)cc23)cc1Cl` came in with a half-maximal effective concentration (EC50) of 170 nM.
On the same count and under the same terms, under `COc1ccc(CNc2nnc(N3CCN(C)CC3)c3ccc(C#N)cc23)cc1Cl` stands 320 nM; under `CCCc1nn(C)c2c(=O)[nH]c(-c3cc(S(=O)(=O)N4CCN(C)CC4)ccc3OCC)nc12` [SILDENAFIL CITRATE], 38 nM.
For `COc1ccc(CNc2nnc(N3CCC(O)CC3)c3ccc(C(F)(F)F)cc23)cc1Cl`, in the data set listed under Sus scrofa, it took 120 nM to reach a half-maximal effect (EC50).
`COc1ccc(CNc2nnc(N3CCNCC3)c3ccc(C#N)cc23)cc1Cl` returned an EC50 in the data set listed under Sus scrofa of 870 nM.
As to `COc1ccc(CNc2nnc(N3CC=CCC3)c3ccc(C#N)cc23)cc1Cl`, in the data set filed under Sus scrofa, the EC50 stood at 130 nM.
For the molecule `COc1ccc(CNc2nnc(N3CCCCC3)c3ccc(C#N)cc23)cc1Cl`, a half-maximal effect in the data set listed under Sus scrofa (EC50) was put at 39 nM.
Take `COc1ccc(CNc2nnc(N3CCC(=O)CC3)c3ccc(C#N)cc23)cc1Cl`: it took 13 nM to reach a half-maximal effect in the data set filed under Sus scrofa (EC50).
On the same count and under the same terms, with `COc1ccc(CNc2nnc(N3CCC(O)CC3)c3ccc([N+](=O)[O-])cc23)cc1Cl` the figure was 30 nM; with `COc1ccc(CNc2nnc(N3CCN(CCO)CC3)c3ccc(C#N)cc23)cc1Cl`, 100 nM.
With `COc1ccc(CNc2nnc(N3CC[S+]([O-])CC3)c3ccc(C#N)cc23)cc1Cl`, it took 50 nM to reach a half-maximal effect in the data set filed under Sus scrofa (EC50).
What is called IC50 is the concentration that gives 50% inhibition. A lower IC50 goes with greater potency in that assay. For the molecule `Cc1[nH]c(=O)c(C#N)cc1-c1ccncc1` [MILRINONE], the 50% inhibitory concentration (IC50) is > 100000 nM in [1] and 13000 nM against Phosphodiesterase 4A [2].
In the data set filed under Sus scrofa, `COc1ccc(CNc2nnc(N3CCC(CCO)CC3)c3ccc(C#N)cc23)cc1Cl` had an EC50 of 30 nM.
On the same count and under the same terms, with `COc1ccc(CNc2nnc(N3CCC(C)(O)CC3)c3ccc(C#N)cc23)cc1Cl` the figure was 130 nM; with `COc1ccc(CNc2nnc(N3CCC(OC)CC3)c3ccc(C#N)cc23)cc1Cl`, 100 nM.
With `CCCOc1ccccc1-c1nc2[nH]nnc2c(=O)[nH]1` [ZAPRINAST], the IC50 on Phosphodiesterase 3A [3] is > 100000 nM; in data set [4], 31200 nM; against Phosphodiesterase 4A [5], > 100000 nM.
`COc1ccc(C2CNC(=O)C2)cc1OC1CCCC1` (stereo not drawn) [ROLIPRAM]: the concentration for half-maximal inhibition (IC50) at Phosphodiesterase 3A [3] was > 100000 nM; in data set [1], > 100000 nM; at Phosphodiesterase 4A [5], 3630 nM; against PDE II [6], > 100000 nM.
Consider `COc1ccc(CNc2nnc(N3CCC(O)CC3)c3ccc(Cl)cc23)cc1Cl`, for which a half-maximal response in the data set filed under Sus scrofa (EC50) required 780 nM.
For the molecule `OCCN(CCO)c1nc(N2CCCCC2)c2nc(N(CCO)CCO)nc(N3CCCCC3)c2n1` [DIPYRIDAMOLE], the half-inhibitory concentration (IC50) came out at 44000 nM at Phosphodiesterase 3A [7] and 74500 nM in data set [8].
In the case of `COc1ccc(CNc2nnc(N3CCC(CO)CC3)c3ccc(C#N)cc23)cc1Cl`, in the data set filed under Sus scrofa, it took 19 nM to reach a half-maximal effect (EC50).
The Cmax is the peak of the concentration-time curve. Broadly, the AUC is the area under the concentration-time curve, a measure of exposure. As usually defined, the Tmax is the time from dosing to the highest level. Broadly, the half-life is the time in which the quantity being followed falls by half. `COc1ccc(CNc2nnc(N3CCC(O)CC3)c3ccc(C#N)cc23)cc1Cl.Cl`: the bioavailability in data set [9] was determined as 19.5%. Besides, in [10], the highest level (Cmax) was 25.5 ng/mL. Further, the exposure (AUC) was 32.4 ng·h/mL in [11] and 166 ng·h/mL in data set [12]. Besides, the time to peak (Tmax) in [13] was 0.25 h. Besides, the 50% inhibitory concentration (IC50) against Phosphodiesterase 3A [14] was 17500 nM; in data set [15] it was 26200 nM; against PDE II [16], 984 nM; on Phosphodiesterase 4A [17] it was 1170 nM. This molecule also showed an EC50 in the data set listed under Sus scrofa of 13 nM. In data set [18], the half-life was 2.2 h.

The values above are taken from ChEMBL document CHEMBL1133760, “4-(3-Chloro-4-methoxybenzyl)aminophthalazines: synthesis and inhibitory activity toward phosphodiesterase 5” (J Med Chem, 2000).
